Data published in ChEMBL document CHEMBL4152296, “Synthesis, biological evaluation and molecular modeling of novel azaspiro dihydrotriazines as influenza virus inhibitors targeting the host factor dihydrofolate reductase (DHFR)” (Eur J Med Chem, 2018).
Calls of active or inactive are those of the source. The rule behind the calls is not given here.

Legend:
[1] = test system: Influenza B virus; assay: Antiviral activity against Influenza B virus B/Ned/537/05 infected in MDCK cells assessed as protection against virus-induced reduction in cell viability after 3 to 6 days by MTS assay; format: functional, organism-based; conditions: B/Ned/537/05, MDCK
How it was run: (§1)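 MDCK cells seeded at 9000/well and infected one day later (semiconfluent) with 100 CCID50 virus. Medium was FCS-free Ultra MDCK with 2 μg/mL TPCK-trypsin. Serial five-fold compound dilutions (top 100 μM) were added with the virus, followed by 3–6 days at 35 °C. MTS read-out gave % protection versus virus and mock controls. EC50 was interpolated from semi-log curves; mean of two or three experiments.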

[2] = test system: Vaccinia virus; assay: Antiviral activity against Vaccinia virus infected in human HEL299 cells assessed as inhibition of virus-induced cytopathic effect after 3 to 6 days by MTS assay; format: functional, organism-based; conditions: Orthopoxvirus vaccinia
[3] = test system: Influenza A virus; assay: Antiviral activity against Influenza A virus (A/Puerto Rico/8/34(H1N1)) infected in MDCK cells assessed as protection against virus-induced reduction in cell viability after 3 to 6 days by MTS assay; format: functional, organism-based; conditions: A/Puerto Rico/8/1934(H1N1); how it was run: as §1
[4] = test system: Yellow fever virus; assay: Antiviral activity against Yellow fever virus infected in African green monkey Vero cells assessed as inhibition of virus-induced cytopathic effect after 3 to 6 days by MTS assay; format: functional, organism-based
[5] = test system: Vesicular stomatitis virus; assay: Antiviral activity against Vesicular stomatitis virus infected in human HEL299 cells assessed as inhibition of virus-induced cytopathic effect after 3 to 6 days by MTS assay; format: functional, organism-based
[6] = test system: Vero; assay: Cytotoxicity against African green monkey Vero cells assessed as reduction in cell viability measured after 3 to 6 days by MTS assay; format: cell-based; conditions: chlorocebus sabaeus
[7] = test system: Human alphaherpesvirus 1; assay: Antiviral activity against Herpes simplex virus type 1 infected in human HEL299 cells assessed as inhibition of virus-induced cytopathic effect after 3 to 6 days by MTS assay; format: functional, organism-based
[8] = test system: Punta Toro virus; assay: Antiviral activity against Punta Toro virus infected in African green monkey Vero cells assessed as inhibition of virus-induced cytopathic effect after 3 to 6 days by MTS assay; format: functional, organism-based
[9] = test system: Mammalian orthoreovirus 1; assay: Antiviral activity against Reovirus-1 infected in African green monkey Vero cells assessed as inhibition of virus-induced cytopathic effect after 3 to 6 days by MTS assay; format: functional, organism-based
[10] = test system: Coxsackievirus B4; assay: Antiviral activity against Coxsackie B4 virus infected in human HeLa cells assessed as inhibition of virus-induced cytopathic effect after 3 to 6 days by MTS assay; format: functional, organism-based
[11] = test system: Respiratory syncytial virus; assay: Antiviral activity against Respiratory syncytial virus Long infected in human HeLa cells assessed as inhibition of virus-induced cytopathic effect after 3 to 6 days by MTS based microscopy; format: functional, organism-based
[12] = test system: Human respirovirus 3; assay: Antiviral activity against Parainfluenza virus 3 infected in African green monkey Vero cells assessed as inhibition of virus-induced cytopathic effect after 3 to 6 days by MTS assay; format: functional, organism-based
[13] = test system: MDCK; assay: Cytotoxicity against MDCK cells assessed as reduction in cell viability measured after 3 to 6 days by MTS assay; format: cell-based, Canis lupus familiaris; conditions: dog
How it was run: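 Mock-infected MDCK plates were run in parallel (FCS-free Ultra MDCK medium with TPCK-trypsin) with serial five-fold dilutions up to […], 35 °C for 3–6 days. CC50 was interpolated from semi-log dose-response curves; mean of two or three experiments.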

[14] = test system: Human alphaherpesvirus 2; assay: Antiviral activity against Herpes simplex virus type 2 infected in human HEL299 cells assessed as inhibition of virus-induced cytopathic effect after 3 to 6 days by MTS assay; format: functional, organism-based
[15] = test system: Human coronavirus 229E; assay: Antiviral activity against Human coronavirus 229E infected in human HEL299 cells assessed as inhibition of virus-induced cytopathic effect after 3 to 6 days by MTS assay; format: functional, organism-based
[16] = Cytotoxicity against MDCK cells assessed as alterations in normal cell morphology measured after 3 to 6 days by microscopic analysis; format: cell-based, Canis lupus familiaris; conditions: dog
How it was run: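 Uninfected MDCK cultures in FCS-free Ultra MDCK medium with trypsin received five-fold compound dilutions (up to […]) for 3–6 days at 35 °C. Microscopy scored morphology, and MCC was taken as the lowest concentration causing minimal rounding, shrinking or lysis.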

[17] = Cytotoxicity against human HeLa cells assessed as alterations in normal cell morphology measured after 3 to 6 days by microscopic analysis; format: cell-based
How it was run: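 Mock-infected HeLa cultures in 2% FCS medium received serial five-fold dilutions […] for 3–6 days at 37 °C. MCC was the lowest concentration giving microscopically visible minimal change in cell morphology (rounding, shrinking, lysis).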

[18] = test system: Human immunodeficiency virus; assay: Antiviral activity against HIV; format: functional, organism-based
[19] = test system: Sindbis virus; assay: Antiviral activity against Sindbis virus infected in African green monkey Vero cells assessed as inhibition of virus-induced cytopathic effect after 3 to 6 days by MTS assay; format: functional, organism-based
[20] = test system: Human adenovirus 2; assay: Antiviral activity against Human adenovirus type 2 infected in human HEL299 cells assessed as inhibition of virus-induced cytopathic effect after 3 to 6 days by MTS assay; format: functional, organism-based

Row | Compound | EC50 [1] [µM] | Activity [2] | EC50 [3] [µM] | Activity [4] | Activity [5] | Activity [6] | Activity [7] | Activity [8] | Activity [9] | Activity [10] | EC50 [11] [µM] | Activity [12] | CC50 [13] [µM] | Activity [14] | Activity [15] | MCC [16] [µM] | MCC [17] [µM] | Activity [18] | Activity [19] | Activity [20]
1 | NC1=NC2(CCN(C(=O)C3CCC3)CC2)N(c2cccc(Cl)c2)C(N)=N1 | 7.7 | inactive | 35 | inactive | inactive | Non-Toxic | inactive | inactive | inactive | inactive | > 100 | inactive | > 100 | inactive | inactive | ≥ 20 | > 100 | inactive | inactive | inactive
2 | COCCN1C(N)=NC(N)=NC12CCN(C(=O)Nc1ccc(OC)cc1)CC2 | > 100 | inactive | > 100 | inactive | inactive | Non-Toxic | inactive | inactive | inactive | inactive | > 100 | inactive | > 100 | inactive | inactive | > 100 | > 100 | inactive | inactive | inactive
3 | COc1cccc(N2C(N)=NC(N)=NC23CCN(C(=O)c2ccc(C(F)(F)F)cc2C)CC3)c1 | > 100 | inactive | > 100 | inactive | inactive | Non-Toxic | inactive | inactive | inactive | inactive | > 100 | inactive | > 100 | inactive | inactive | > 100 | > 100 | inactive | inactive | inactive
4 | CCCN1C(N)=NC(N)=NC12CCN(C(=O)NCCC(=O)OCC)CC2 | > 100 | inactive | > 100 | inactive | inactive | Non-Toxic | inactive | inactive | inactive | inactive | > 100 | inactive | > 100 | inactive | inactive | > 100 | > 100 | inactive | inactive | inactive
5 | COc1cccc(N2C(N)=NC(N)=NC23CCNCC3)c1 | > 100 | inactive | > 100 | inactive | inactive | Non-Toxic | inactive | inactive | inactive | inactive | > 100 | inactive | > 100 | inactive | inactive | > 100 | > 100 | inactive | inactive | inactive
6 | COCCN1C(N)=NC(N)=NC12CCN(C(=O)C1CC1)CC2 | > 100 | inactive | > 100 | inactive | inactive | Non-Toxic | inactive | inactive | inactive | inactive | > 100 | inactive | > 100 | inactive | inactive | > 100 | > 100 | inactive | inactive | inactive
7 | COCCN1C(N)=NC(N)=NC12CCN(C(=O)c1cccn1C)CC2 | > 100 | inactive | > 100 | inactive | inactive | Non-Toxic | inactive | inactive | inactive | inactive | > 100 | inactive | > 100 | inactive | inactive | > 100 | > 100 | inactive | inactive | inactive
8 | CC(C)(C)OC(=O)N1CCC2(CC1)N=C(N)N=C(N)N2c1cccc(Cl)c1 | 24 | inactive | 11 | inactive | inactive | Non-Toxic | inactive | inactive | inactive | inactive | > 100 | inactive | > 100 | inactive | inactive | ≥ 20 | > 100 | inactive | inactive | inactive
9 | CC(C)(C)OC(=O)N1CCC2(CC1)N=C(N)N=C(N)N2Cc1cccc(Cl)c1 | > 100 | inactive | > 100 | inactive | inactive | Non-Toxic | inactive | inactive | inactive | inactive | > 100 | inactive | > 100 | inactive | inactive | > 100 | > 100 | inactive | inactive | inactive
10 | NC1=NC2(CCN(C(=O)c3ccc4ccccc4c3)CC2)N(c2cccc(Cl)c2)C(N)=N1 | 4 | inactive | 28 | inactive | inactive | Non-Toxic | inactive | inactive | inactive | inactive | > 100 | inactive | > 100 | inactive | inactive | ≥ 4 | ≥ 100 | inactive | inactive | inactive
